Assay results published in ChEMBL document CHEMBL3352767, “Antibacterial ilicicolinic acids C and D and ilicicolinal from Neonectria discophora SNB-CN63 isolated from a termite nest” (J Nat Prod, 2015).
Values after ≈ are worked out from the molar mass of the structure shown.

Key:
[1] = test system: Staphylococcus aureus; experiment: Antimicrobial activity against Staphylococcus aureus ATCC 29213 after 24 hrs; type: functional; conditions: ATCC 29213, 24 h
[2] = test system: Aspergillus fumigatus; experiment: Antimicrobial activity against Aspergillus fumigatus SNB-AF1 after 24 hrs; conditions: SNB-AF1, 24 h
[3] = test system: Escherichia coli; experiment: Antimicrobial activity against Escherichia coli ATCC 25922 after 24 hrs; type: functional
[4] = test system: MRC5; experiment: Cytotoxicity activity against human MRC5 cells; type: cell-based
Procedure, shortened: (§1)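 IC50 in μM against KB (nasopharyngeal epidermoid carcinoma) and MRC5 (normal fetal lung) cells, with taxotere as the positive control.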

[5] = Selectivity index, ratio of IC50 for human MRC5 cells to IC50 for Trichophyton rubrum SNB-TR1
[6] = Selectivity index, ratio of IC50 for human MRC5 cells to IC50 for Staphylococcus aureus ATCC 29213
[7] = test system: Candida albicans; experiment: Antimicrobial activity against Candida albicans ATCC 10231 after 24 hrs; conditions: ATCC 10231, 24 h
[8] = Selectivity index, ratio of IC50 for human MRC5 cells to IC50 for Escherichia coli ATCC 25922
[9] = Selectivity index, ratio of IC50 for human MRC5 cells to IC50 for Candida parapsilosis ATCC 22019
[10] = Selectivity index, ratio of IC50 for human MRC5 cells to IC50 for Candida albicans ATCC 10231
[11] = test system: Trichophyton rubrum; experiment: Antimicrobial activity against Trichophyton rubrum SNB-TR1 after 5 days; type: functional; conditions: SNB-TR1, 120 h
Procedure, shortened: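 MIC against the dermatophyte T. rubrum, with itraconazole as the reference drug.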

[12] = Selectivity index, ratio of IC50 for human MRC5 cells to IC50 for Aspergillus […] SNB-AF1
[13] = Cytotoxicity activity against human MDA435 cells; conditions: MDA-MB-435
[14] = test system: Candida parapsilosis; experiment: Antimicrobial activity against Candida parapsilosis ATCC 22019 after 24 hrs; conditions: Lodderomyces parapsilosis, ATCC 22019, 24 h
[15] = test system: KB; experiment: Cytotoxicity activity against human KB cells; type: functional, cell-based; procedure, shortened: as §1

| Molecule | MIC [1] [µg/mL] | MIC [2] [µg/mL] | MIC ([3]; ATCC 25922, 24 h) [µg/mL] | IC50 [4] [µM] | Selectivity Index [5] | selectivity ratio [6] | MIC [7] [µg/mL] | selectivity ratio [8] | selectivity ratio [9] | selectivity ratio [10] | MIC [11] [µg/mL] | Selectivity Index [12] | IC50 [13] [µM] | MIC [14] [µg/mL] | IC50 [15] [µM] | MIC [3] [µg/mL] |
| --- | --- | --- | --- | --- | --- | --- | --- | --- | --- | --- | --- | --- | --- | --- | --- | --- |
| Cc1onc(-c2ccccc2)c1C(=O)N[C@@H]1C(=O)N2[C@@H]1SC(C)(C)[C@@H]2C(=O)O [OXACILLIN] | 0.5 (≈ 1.25 µM) |  |  |  |  |  |  |  |  |  |  |  |  |  |  |  |
| CC(C)=CCCC(C)(O)CCC/C(C)=C/Cc1c(O)c(Cl)c(C)c(C(=O)O)c1O (configuration not stated) | 32 (≈ 75.3 µM) | 32 (≈ 75.3 µM) | 8 (≈ 18.8 µM) | 13.7 | 1.5 | 0.2 | 32 (≈ 75.3 µM) | 0.7 | 0.2 | 0.2 | 4 (≈ 9.41 µM) | 0.2 | 4.9 | 32 (≈ 75.3 µM) | 28.4 |  |
| GENTAMICIN |  |  |  |  |  |  |  |  |  |  |  |  |  |  |  | 8 |
| C/C(=C\Cc1c(O)c(Cl)c(C)c(C(=O)O)c1O)CC/C=C(\C)CCCC(C)(C)O | 32 (≈ 75.3 µM) | 128 (≈ 301 µM) | 8 (≈ 18.8 µM) | 62.1 | 0.8 | 0.8 | 16 (≈ 37.7 µM) | 3.3 | 1.6 | 1.6 | 32 (≈ 75.3 µM) | 0.2 | 42.4 | 16 (≈ 37.7 µM) | 47.3 |  |
| OC(Cn1cncn1)(Cn1cncn1)c1ccc(F)cc1F [FLUCONAZOLE] |  |  |  |  |  |  | 4 (≈ 13.1 µM) |  |  |  |  |  |  | 4 (≈ 13.1 µM) |  |  |
| CC(C)=CCC/C(C)=C/CCC(C)(O)C1Cc2c(O)c(C=O)c(C)c(Cl)c2O1 (configuration not stated) | 128 (≈ 315 µM) | > 128 | 64 (≈ 157 µM) | 15.1 |  |  | 128 (≈ 315 µM) |  |  |  | 128 (≈ 315 µM) |  | 16.4 | 128 (≈ 315 µM) | 16.5 |  |
| CC(C)=CCC/C(C)=C/CC/C(C)=C/Cc1c(O)c(Cl)c(C)c(C(=O)O)c1O | 4 (≈ 9.83 µM) | 64 (≈ 157 µM) | 1 (≈ 2.46 µM) | 19.7 | 1 | 2 | 16 (≈ 39.3 µM) | 8 | 0.5 | 0.5 | 8 (≈ 19.7 µM) | 0.1 | 15.1 | 16 (≈ 39.3 µM) | 36.6 |  |
| CC(=O)O[C@@]12CO[C@@H]1C[C@H](O)[C@@]1(C)C(=O)[C@H](O)C3=C(C)[C@@H](OC(=O)[C@H](O)[C@@H](NC(=O)OC(C)(C)C)c4ccccc4)C[C@@](O)([C@@H](OC(=O)c4ccccc4)[C@H]21)C3(C)C [DOCETAXEL] |  |  |  | 0.0005 |  |  |  |  |  |  |  |  |  |  | 0.0002 |  |
| CCC(C)n1ncn(-c2ccc(N3CCN(c4ccc(OCC5COC(Cn6cncn6)(c6ccc(Cl)cc6Cl)O5)cc4)CC3)cc2)c1=O (configuration not stated) [ITRACONAZOLE] |  | 0.5 (≈ 0.709 µM) |  |  |  |  |  |  |  |  | 0.03 (≈ 0.0425 µM) |  |  |  |  |  |
